Compound activity: PubChem, The Scripps Research Institute Molecular Screening Center
This is a sample that favours compounds with a hit; in the whole collection about 0.55% have one here.
V1aR counter: activates human V1a receptor in oxytocin agonist counter-screen; P37288; CHO-V1R cells, Fluo-8 calcium fluorescence, agonist mode; 0% DMSO, 100% 3 nM vasopressin; activation, % at 3 µM; hit rate 0.25% among 320,000;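 active means activation above the mean activation of all tested compounds plus 3 SD, per screening run, cut at about 20% in these data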;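 further: signal is peak over basal fluorescence ratio across a 100 second FLIPR read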
Target sequence (P37288 whole entry, looked up): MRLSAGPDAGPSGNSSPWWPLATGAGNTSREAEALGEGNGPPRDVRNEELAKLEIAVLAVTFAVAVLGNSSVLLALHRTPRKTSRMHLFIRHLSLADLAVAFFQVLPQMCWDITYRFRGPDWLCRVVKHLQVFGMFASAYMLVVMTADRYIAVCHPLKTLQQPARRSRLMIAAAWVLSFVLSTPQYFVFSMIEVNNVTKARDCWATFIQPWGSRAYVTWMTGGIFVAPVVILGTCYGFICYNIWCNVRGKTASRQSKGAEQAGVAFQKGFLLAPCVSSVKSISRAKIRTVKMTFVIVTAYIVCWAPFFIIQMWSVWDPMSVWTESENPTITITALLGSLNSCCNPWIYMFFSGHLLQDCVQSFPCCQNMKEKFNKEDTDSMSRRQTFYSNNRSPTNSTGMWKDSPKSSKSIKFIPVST
TRPN1 ag: agonists of zebrafish TRPN1 channel | HEK293 zebrafish TRPN1-YFP, Fluo-8 calcium fluorescence; 100% = response to 87 µM carbachol | activation, % at 3 µM | hit rate 0.18% among 220,000 | AID 1424;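 active means activation above its plate's cutoff, the mean activation of test wells on that plate plus 3 SD, cut at about 19% in these data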
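System: zebrafish TRPN1-YFP in HEK293 cells / Dosing: 3 µM single point / Timing: dye loading 1 h at 37 °C, then 30 min room temperature / Signal: Fluo-8 calcium fluorescence, excitation 470-495 nm, emission 515-575 nm / Read-out basis: percent activation from peak over basal fluorescence ratio, control-normalized / Control set: high carbachol 87 µM, low DMSO alone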
OXTR potentiator: potentiates the human oxytocin receptor response | activation, % at 3 µM | P30559 | hit rate 0.061% among 320,000 | CHO-OTR cells, Fluo-8 calcium fluorescence, potentiator mode; 0% = oxytocin EC15, 100% = EC100;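 active means activation above that plate's cutoff, the mean activation of tested compounds plus 3 SD, cut at about 6.6% in these data, passing the limit was not always enough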
Target sequence (P30559 whole entry, looked up): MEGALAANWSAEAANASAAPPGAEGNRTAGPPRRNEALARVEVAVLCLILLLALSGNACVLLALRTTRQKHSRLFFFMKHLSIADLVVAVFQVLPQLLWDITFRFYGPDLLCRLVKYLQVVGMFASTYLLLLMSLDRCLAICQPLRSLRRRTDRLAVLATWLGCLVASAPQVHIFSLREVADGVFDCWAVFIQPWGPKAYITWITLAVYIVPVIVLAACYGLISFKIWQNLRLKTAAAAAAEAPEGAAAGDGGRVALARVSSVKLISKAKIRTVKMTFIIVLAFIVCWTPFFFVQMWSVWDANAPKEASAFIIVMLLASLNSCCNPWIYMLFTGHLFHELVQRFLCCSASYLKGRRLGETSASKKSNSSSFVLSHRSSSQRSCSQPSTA
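Material: CHO-OTR cells, human receptor; compound dosing: single dose, 3.0 µM nominal final compound concentration; schedule: 6 min compound pre-incubation at room temperature, 100 s kinetic read; measured by: kinetic Fluo-8 calcium fluorescence; read-out basis: % activation vs EC15 and EC100 oxytocin; controls: EC15 oxytocin alone as 0%, 75 nM oxytocin as 100%; replicates: singlicate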
OXTR ag: human OXTR agonism | P30559 | CHO-OTR cells, Fluo-8 calcium fluorescence; normalized: DMSO 0%, oxytocin 100% | activation, % at 3 µM | hit rate 0.32% among 320,000 | AID 2435;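 active means activation above the mean of all tested compounds plus 3 SD, cutoff set per screening run, cut at about 20% in these data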;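 further: peak over basal fluorescence ratio from a 100 s FLIPR kinetic read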
TRPML3 agonist: human mucolipin-3 channel agonism. Q8TDD5. HEK293 TRPML3-YFP, Fluo-8 calcium fluorescence; 100% = the carbachol control signal. activation, % at 3 µM. hit rate 0.29% among 220,000. AID 1448;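 active means activation above its plate's cutoff, the mean activation of the plate's test wells plus 3 SD, cut at about 12% in these data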
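Test system – HEK293 line with stable expression of human TRPML3-YFP channel · Control set – carbachol 87 µM final as high control (100%), DMSO as low control (0%) · Signal – Fluo-8 calcium dye fluorescence, ex 470-495, em 515-575 nm · Incubation – 1-h 37 °C dye load, 5-s basal, 120-s post-compound reads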
TRPN1 counter: activates zebrafish TRPN1, counter-screen for TRPML3 agonists; shares compounds with TRPML3 agonist; HEK293 zebrafish TRPN1-YFP, Fluo-8 calcium fluorescence; scaled: carbachol wells 100%, DMSO wells 0%; activation, % at 3 µM; hit rate 10% among 310; AID 1525;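 active means mean activation over replicates above a set limit taken from the earlier TRPN1 channel primary screen, cut at about 19% in these data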
TRPML3 confirm: human TRPML3 agonism, confirmation; AID 1526; hit rate 80% among 310; HEK293 TRPML3-YFP, Fluo-8 calcium fluorescence; 100% set by carbachol, 0% by DMSO; activation, % at 3 µM; shares compounds with TRPML3 agonist;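 active means activation above a set limit derived from the earlier primary screen, cut at about 12% in these data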
Each line names hits and unclear results; the compound was inactive in the other large screens (follow-up assays come after a bar, where shown).

CCN1CCN(C2=CC3=CC(=C(C#N)C#N)CCC3CC2)CC1 (stereo not given)	TRPN1 ag 395.3, TRPML3 agonist 310.2 (no result: V1aR counter, OXTR potentiator, OXTR ag)
COc1ccc(C2C=C(c3cccs3)Nc3nc(CCCO)nn32)cc1 (stereo not given)	V1aR counter 51.0, OXTR ag 47.5
COC(=O)CN(c1cc(Cl)ccc1OC)S(=O)(=O)c1ccc(C)cc1	TRPML3 agonist 70 | TRPN1 counter inactive | TRPML3 confirm 61
CCOc1ccc(-n2cnnn2)cc1S(=O)(=O)NC1CC1	none
CCc1ccc(Nc2n[n+](-c3ccccc3)c(-c3c(Cl)cccc3Cl)s2)cc1	V1aR counter 64.0, OXTR ag 47.5 (no result: TRPN1 ag, TRPML3 agonist)
Cc1ccc(N(C)S(=O)(=O)c2ccc(C)cc2)cc1	TRPML3 agonist 49 | TRPN1 counter inactive | TRPML3 confirm 25
CCOC(=O)C1=NN(C(=O)c2cccc(Br)c2)C(O)(C(C)(C)C)C1 (stereo not given)	OXTR ag 20.4
Cc1ccc(S(=O)(=O)N(C)c2c(C)ccc(S(=O)(=O)N3CCN(C)CC3)c2C)cc1	none
C#CCOCCOCCOCCNc1nc(N2CCN(C(=O)CCCCCCCCCCNC(=O)Cn3cc(CCCCCN)nn3)CC2)nc(N2CCN(C(=O)CCCCCCCCCCNC(=O)[C@H](CO)n3cc(CCCCCN)nn3)CC2)n1	V1aR counter 25.7, OXTR ag 24.9 (no result: TRPN1 ag, TRPML3 agonist)
Cc1csc(N/N=C/c2ccc([N+](=O)[O-])cc2)n1	none (no result: TRPN1 ag, TRPML3 agonist)
O=S(=O)(Nc1ccccc1N1CCCCC1)c1ccc(F)cc1	TRPML3 agonist 31 | TRPN1 counter inactive | TRPML3 confirm 78
COc1ccc(OC)c(S(=O)(=O)N2CCCc3ccccc32)c1	TRPML3 agonist 48 | TRPN1 counter inactive | TRPML3 confirm 56
COc1ccc(S(=O)(=O)N(CC(=O)N2CCOCC2)c2cc(Cl)ccc2OC)cc1OC	TRPML3 agonist 45 | TRPN1 counter inactive | TRPML3 confirm 42
CCOc1cc(/C=C2\SC(=S)N(C(C(=O)O)c3ccccc3)C2=O)ccc1O (stereo not given)	V1aR counter 32, OXTR ag 38, TRPML3 agonist 13 | TRPN1 counter 33 | TRPML3 confirm 15
On1onc2c3cc(-c4ccccc4)nc3ccc21	TRPML3 agonist 12.2 | TRPN1 counter inactive | TRPML3 confirm inactive
O=c1oc2ccc3ccccc3c2cc1-c1nnc(-c2ccccc2)o1	none
C=CCn1c(SCC(=O)C23CC4CC(CC(C4)C2)C3)nc(O)cc1=O	none
O=S(=O)(c1ccc(Cl)c2ccccc12)N1CCCC1	none
CCCCn1c(N)c(N(CC(C)C)C(=O)c2ccc(N3C(=O)c4ccccc4C3=O)cc2)c(=O)[nH]c1=O	none (no result: TRPN1 ag, TRPML3 agonist)
O=C(c1ccccc1)c1ccc(O)cc1O	V1aR counter 30, OXTR ag 24, TRPML3 agonist 18 | TRPN1 counter inactive | TRPML3 confirm inactive
Cc1ccc(S(=O)(=O)N(C)c2ccc3ccccc3c2)cc1	none
Cc1ccc(Cl)cc1N1CCN(S(=O)(=O)N2CCCCC2)CC1	TRPML3 agonist 30 | TRPN1 counter inactive | TRPML3 confirm 111
CCN(CC)c1ccc2cc(-c3nnc(-c4ccccc4)o3)c(=O)oc2c1	V1aR counter 50, OXTR ag 42, TRPML3 agonist 12 | TRPN1 counter 248 | TRPML3 confirm 177
CCOc1ccc(/C=C2/SC(=S)N(C(C(=O)O)c3ccccc3)C2=O)cc1OCC (stereo not given)	none (no result: V1aR counter, OXTR potentiator, OXTR ag)
C=C(C)CN1CCN(S(=O)(=O)c2ccc(C)c(N(C)S(=O)(=O)c3ccc(C)cc3)c2C)CC1	TRPML3 agonist 59.8 | TRPN1 counter inactive | TRPML3 confirm 77.7
CCc1cccc(NC(=O)CCS(=O)(=O)c2ccc(Br)cc2)c1	none (no result: TRPN1 ag, TRPML3 agonist)
CCn1c(=O)cc(OCC(=O)Nc2ccc(OC)c(OC)c2)c2ccccc21	TRPML3 agonist 22.8 | TRPN1 counter inactive | TRPML3 confirm 23.1
C#CCOCCOCCOCCNc1nc(N2CCN(C(=O)CCCCCCCCCCNC(=O)[C@H]([C@@H](C)CC)n3cc(CCCCCN)nn3)CC2)nc(N2CCN(C(=O)CCCCCCCCCCNC(=O)[C@@H]([C@H](C)O)n3cc(C)nn3)CC2)n1	V1aR counter 58.3, OXTR ag 37.1 (no result: TRPN1 ag, TRPML3 agonist)
COc1ccc(C(=O)NCCN2CCOCC2)cc1S(=O)(=O)Nc1ccc(C)cc1	none (no result: TRPN1 ag, TRPML3 agonist)
COC(=O)C1(C(C[N+](=O)[O-])c2ccco2)C(=O)NCC1c1ccccc1 (stereo not given)	TRPML3 agonist 17 | TRPN1 counter inactive | TRPML3 confirm 23
CCOC(=O)C1=NN(C(=O)c2ccc(OC)cc2)C(O)(c2ccc(Cl)cc2)C1 (stereo not given)	none
CCOC(=O)c1ccc2nc(NC(=O)C(C)C)sc2c1	none
O=C(NCc1c(Cl)cccc1Oc1ccccc1)c1ccccc1	none
CC1(C)CC(NCCN2CCN(C3=CC(=C(C#N)C#N)CC(C)(C)C3)CC2)=CC(=C(C#N)C#N)C1	none
CC(C)=C1C2CCC1C(C(=O)NCc1ccccc1)C2C(=O)O (stereo not given)	TRPML3 agonist 18 | TRPN1 counter inactive | TRPML3 confirm inactive
Cc1ccc(NC(=O)c2cnc(N3CCN(c4ccccn4)CC3)c3ccccc23)c(Br)c1	TRPML3 agonist 25.1 | TRPN1 counter inactive | TRPML3 confirm 47.6
CCOc1ccc(NC(=O)CCC(=O)NNC(=O)COc2ccccc2C)cc1	none
Cc1cc(C)c(S(=O)(=O)c2c(C)cccc2C)c(OCC(C)C)n1	TRPML3 agonist 12.1 | TRPN1 counter inactive | TRPML3 confirm 43.0
CCN1CCN(S(=O)(=O)c2ccc(C)c([N+](=O)[O-])c2)CC1	none
Fc1ccc(-[n+]2nc(Nc3ccccc3)sc2-c2c(Cl)cccc2Cl)cc1	V1aR counter 24.6, OXTR ag 22.7 (no result: TRPN1 ag, TRPML3 agonist)
CN1CCN(C2=CC3=CC(=C(C#N)C#N)CCC3CC2)CC1 (stereo not given)	TRPN1 ag 617.2, TRPML3 agonist 328.9 (no result: V1aR counter, OXTR potentiator, OXTR ag)
COc1nc(C)cc(C)c1S(=O)(=O)c1ccccc1C	none (no result: TRPN1 ag, TRPML3 agonist)
CC(C)Oc1ccc(/C=N/NC(=O)C(CSCc2ccccc2)NC(=O)c2ccc([N+](=O)[O-])cc2)cc1 (stereo not given)	TRPML3 agonist 53 | TRPN1 counter inactive | TRPML3 confirm 78
CCOc1ccc(-n2cnnn2)cc1S(=O)(=O)Nc1c(C)cccc1C	TRPML3 agonist 17.8 | TRPN1 counter inactive | TRPML3 confirm inactive
